Measurements taken from ChEMBL document CHEMBL1151690, “The design, synthesis, and anti-tumor mechanism study of N-phosphoryl amino acid modified resveratrol analogues” (Bioorg Med Chem, 2008).
Active and inactive are the calls of the source. No cut-off for these calls is given here.

Tests used:
[1] = Antiproliferative activity against human CNE1 cells after 72 hrs by MTT assay; format: functional, cell-based; conditions: CNE
Procedure, shortened: (§1)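 MTT assay. Cells were grown in DMEM with 10% FBS, penicillin and streptomycin at 37 °C in 5% CO2, seeded in 96-well plates and exposed to compounds at 0.5–100 μM for 72 h. They were then given MTT (5 mg/ml) for 4 h, the formazan was dissolved in DMSO and A595 was read. IC50 is the mean ± SEM of three experiments.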

[2] = (§2) Antiproliferative activity against human CNE2 cells after 72 hrs by MTT assay; format: functional, cell-based; conditions: CNE-2, 72 h; procedure, shortened: as §1
[3] = Cell cycle arrest in human CNE2 cells assessed as accumulation at sub-G0-G1 phase visualized by propidium iodide staining at 50 uM after 24 hrs by flow cytometry; format: functional, cell-based; conditions: CNE-2
Procedure, shortened: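 CNE-2 cells were treated at 50 μM for 24 h, stained with propidium iodide and analysed by flow cytometry of DNA-content histograms. Apoptotic events were scored as the sub-G0–G1 population, and the cell-cycle phase distribution was also recorded.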

K562 = test: Antiproliferative activity against human K-562 cells after 72 hrs by MTT assay; format: functional, cell-based; conditions: K562, 72 h
Procedure, shortened: (§3)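 IC50 from 72 h of compound treatment, reported as the mean ± SEM of three experiments, with significance set at P < 0.05.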

HeLa = test: Antiproliferative activity against human HeLa cells after 72 hrs by MTT assay; format: functional, cell-based; procedure, shortened: as §3
CNE-2 [4] = test: Antiproliferative activity against human CNE2 cells at 9.86 uM by MTT assay; format: functional, cell-based; conditions: TDE = time-dependent effect
Procedure, shortened: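 CNE-2 nasopharyngeal carcinoma cells were grown in DMEM with 10% FBS and penicillin/streptomycin at 37 °C under 5% CO2. Cells were seeded in 96-well plates and exposed to compound at 0.5–100 µM for 24, 48 or 72 h; tabulated values are from 72 h. MTT (5 mg/ml) was added for 4 h, formazan dissolved in DMSO, A595 read. IC50 reported as mean ± SEM, three experiments.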

CNE-2 [5] = test: Induction of apoptosis in human CNE2 cells assessed as DNA fragmentation at 50 uM after 24 hrs by agarose gel electrophoresis; format: functional, cell-based
Procedure, shortened: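 CNE-2 cells were treated at 50 μM for 24 h, with untreated cells as control. DNA was obtained by standard digestion and organic extraction, run on a 2% agarose gel and stained with ethidium bromide to detect ladders.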

CNE-2 [6] = test: Induction of apoptosis in human CNE2 cells assessed as caspase 3-mediated PARP cleavage at 50 uM after 24 hrs by enhanced chemiluminescence detection; format: functional, cell-based
Procedure, shortened: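 CNE-2 cells were treated at 50 μM for 24 h and lysed on ice for 30 min in Tris/EDTA/NaCl/SDS/Triton/deoxycholate/PMSF buffer. Cytosolic protein (25 μg, 15,000g supernatant) was run on 12% SDS-PAGE and blotted to nitrocellulose. Blots were probed with anti-PARP (1:1000) in milk block, and the 89 kDa cleaved band was detected by ECL.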

CNE-2 [7] = test: as §2; format: functional, cell-based; procedure, shortened: as §1
CNE-2 [8] = test: Antiproliferative activity against human CNE2 cells at 5.19 uM by MTT assay; format: functional, cell-based; conditions: TDE = time-dependent effect
CNE-2 [9] = test: Antiproliferative activity against human CNE2 cells at 5.06 uM by MTT assay; format: functional, cell-based; conditions: TDE = time-dependent effect
CNE-2 [10] = test: Induction of apoptosis in human CNE2 cells assessed as intracellular ROS production visualized by DCFH-DA after 30 hrs by FACS analysis; format: functional, cell-based
Procedure, shortened: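 CNE-2 cells were treated at 50 μM for 0–30 h (0, 2, 4, 6, 8, 13, 19, 24, 30 h), trypsinized, centrifuged and PBS-washed. They were loaded with DCFH-DA (10 μM) at 37 °C for 30 min, and the percentage of cells with higher DCF fluorescence was measured by FACS.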

CNE-2 [11] = test: Induction of apoptosis in human CNE2 cells assessed as late stage apoptotic cell count at 50 uM after 24 hrs by Annexin-V-FITC/PI binding assay; format: functional
Procedure, shortened: (§4)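 CNE-2 cells were treated at 5, 10, 25 or 50 μM for 24 h, collected, washed in ice-cold PBS, stained with Annexin-V-FITC and PI, and analysed by flow cytometry. Annexin-V+/PI− cells were counted as early apoptotic and double-positive cells as late apoptotic.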

CNE-2 [12] = test: Induction of apoptosis in human CNE2 cells assessed as late stage apoptotic cell count at 5 uM after 24 hrs by Annexin-V-FITC/PI binding assay; format: functional; procedure, shortened: as §4
CNE-2 [13] = test: Induction of apoptosis in human CNE2 cells assessed as early stage apoptotic cell count at 25 uM after 24 hrs by Annexin-V-FITC/PI binding assay; format: functional; procedure, shortened: as §4
CNE-2 [14] = test: Induction of apoptosis in human CNE2 cells assessed as early stage apoptotic cell count at 10 uM after 24 hrs by Annexin-V-FITC/PI binding assay; format: functional; procedure, shortened: as §4
CNE-2 [15] = test: Induction of apoptosis in human CNE2 cells assessed as increase in caspase 9 activity at 50 uM upto 24 hrs; format: functional, cell-based
Procedure, shortened: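 CNE-2 cells were treated at 50 μM for 0, 2, 4, 8, 14 and 24 h, trypsinized, PBS-washed and lysed on ice for 15 min. Lysates were spun at 20,000g at 4 °C, and 0.1 mg protein (Bradford) was incubated with Ac-LEHD-pNA for 2 h at 37 °C. pNA release was recorded at A405.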

CNE-2 [16] = test: Induction of apoptosis in human CNE2 cells assessed as early stage apoptotic cell count at 5 uM after 24 hrs by Annexin-V-FITC/PI binding assay; format: functional; procedure, shortened: as §4
CNE-2 [17] = test: Induction of apoptosis in human CNE2 cells assessed as early stage apoptotic cell count at 50 uM after 24 hrs by Annexin-V-FITC/PI binding assay; format: functional; procedure, shortened: as §4
CNE-2 [18] = test: Induction of apoptosis in human CNE2 cells assessed as late stage apoptotic cell count at 10 uM after 24 hrs by Annexin-V-FITC/PI binding assay; format: functional; procedure, shortened: as §4
CNE-2 [19] = test: Antiproliferative activity against human CNE2 cells at 3.45 uM by MTT assay; format: functional, cell-based; conditions: TDE = time-dependent effect
CNE-2 [20] = test: Induction of apoptosis in human CNE2 cells assessed as late stage apoptotic cell count at 25 uM after 24 hrs by Annexin-V-FITC/PI binding assay; format: functional; procedure, shortened: as §4

Row | Compound | IC50 [1] | IC50 [2] | other results
1 | Oc1ccc(/C=C/c2cc(O)cc(O)c2)cc1 [RESVERATROL] | 67.6 µM | 52.3 µM | 
2 | CC(C)OP(=O)(OC(C)C)N1CCC[C@H]1C(=O)Nc1ccc(/C=C/c2ccccc2)cc1 | 10.1 µM | 12.2 µM | 
3 | CC(C)OP(=O)(NCCC(=O)Nc1ccc(/C=C/c2ccccc2)cc1)OC(C)C | 29.8 µM | 6.81 µM | 
4 | CC(C)OP(=O)(N[C@@H](C)C(=O)Nc1ccc(/C=C/c2ccccc2)cc1)OC(C)C | 25.4 µM | 12.8 µM | 
5 | Nc1ccc(/C=C/c2ccccc2)cc1 [(E)-4-STYRYLANILINE] | 54.5 µM | 98.7 µM | 
6 | COc1cc(/C=C/c2ccc(NC(=O)CCNP(=O)(OC(C)C)OC(C)C)cc2)cc(OC)c1 | 10.1 µM | 8.19 µM | 
7 | CC(C)C[C@H](NP(=O)(OC(C)C)OC(C)C)C(=O)Nc1ccc(/C=C/c2ccccc2)cc1 | 54.3 µM | 65.6 µM | 
8 | COc1cc(/C=C/c2ccc(NC(=O)[C@H](C)NP(=O)(OC(C)C)OC(C)C)cc2)cc(OC)c1 | 29.2 µM | 11.7 µM | 
9 | COc1cc(/C=C/c2ccc(NC(=O)[C@H](Cc3ccccc3)NP(=O)(OC(C)C)OC(C)C)cc2)cc(OC)c1 | 43.4 µM | 9.83 µM | 
10 | CC(C)OP(=O)(NCC(=O)Nc1ccc(/C=C/c2ccccc2)cc1)OC(C)C | 7.5 µM | 7.01 µM | 
11 | CC(C)OP(=O)(N[C@H](C(=O)Nc1ccc(/C=C/c2ccccc2)cc1)C(C)C)OC(C)C | 49.3 µM | 128 µM | 
12 | COc1cc(/C=C/c2ccc(NC(=O)[C@@H]3CCCN3P(=O)(OC(C)C)OC(C)C)cc2)cc(OC)c1 | 8.11 µM | 9.86 µM | Activity [3]: 32.1%; IC50 (K562): 9.15 µM; IC50 (HeLa): 9.53 µM; Activity (CNE-2 [4]): tde; Activity (CNE-2 [5]): Active; Activity (CNE-2 [6]): Active; Activity (CNE-2 [7]): Dose-dependent effect
13 | CC(C)OP(=O)(N[C@@H](Cc1ccccc1)C(=O)Nc1ccc(/C=C/c2ccccc2)cc1)OC(C)C | 83.7 µM | 92.1 µM | 
14 | COc1cc(/C=C/c2ccc(NC(=O)CCCNP(=O)(OC(C)C)OC(C)C)cc2)cc(OC)c1 | 12.3 µM | 15.2 µM | 
15 | CC(C)OP(=O)(NCCCCCC(=O)Nc1ccc(/C=C/c2ccccc2)cc1)OC(C)C | 8.58 µM | 24.3 µM | 
16 | CC(C)OP(=O)(NCCCC(=O)Nc1ccc(/C=C/c2ccccc2)cc1)OC(C)C | 9.03 µM | 6.47 µM | 
17 | CC(C)OP(=O)(NCCCCC(=O)Nc1ccc(/C=C/c2ccccc2)cc1)OC(C)C | 6.36 µM | 5.19 µM | Activity [3]: 45.3%; IC50 (K562): 9.58 µM; IC50 (HeLa): 9.75 µM; Activity (CNE-2 [8]): tde; Activity (CNE-2 [5]): Active; Activity (CNE-2 [6]): Active; Activity (CNE-2 [7]): Dose-dependent effect
18 | COc1cc(/C=C/c2ccc(NC(=O)CCCCCNP(=O)(OC(C)C)OC(C)C)cc2)cc(OC)c1 | 6.37 µM | 5.06 µM | Activity [3]: 57%; IC50 (K562): 6.89 µM; IC50 (HeLa): 6.41 µM; Activity (CNE-2 [5]): Active; Activity (CNE-2 [6]): Active; Activity (CNE-2 [9]): tde; Activity (CNE-2 [7]): Dose-dependent effect
19 | COc1cc(/C=C/c2ccc(NC(=O)[C@@H](NP(=O)(OC(C)C)OC(C)C)C(C)C)cc2)cc(OC)c1 | 116 µM | 77.4 µM | 
20 | COc1cc(/C=C/c2ccc(NC(=O)[C@H](CC(C)C)NP(=O)(OC(C)C)OC(C)C)cc2)cc(OC)c1 | 55.3 µM | 14.3 µM | 
21 | COc1cc(/C=C/c2ccc(NC(=O)CNP(=O)(OC(C)C)OC(C)C)cc2)cc(OC)c1 | 8.91 µM | 7.12 µM | 
22 | COc1cc(/C=C/c2ccc(NC(=O)CCCCNP(=O)(OC(C)C)OC(C)C)cc2)cc(OC)c1 | 5.67 µM | 3.45 µM | Activity [3]: 91.6%; IC50 (K562): 5.32 µM; Activity (CNE-2 [10]): Active; IC50 (HeLa): 5.62 µM; Activity (CNE-2 [11]): 66.79%; Activity (CNE-2 [12]): 9.86%; Activity (CNE-2 [13]): 21.24%; Activity (CNE-2 [14]): 16.24%; Activity (CNE-2 [5]): Active; Activity (CNE-2 [6]): Active; Activity (CNE-2 [15]): Active; Activity (CNE-2 [16]): 6.45%; Activity (CNE-2 [7]): Dose-dependent effect; Activity (CNE-2 [17]): 18.78%; Activity (CNE-2 [18]): 22.51%; Activity (CNE-2 [19]): tde; Activity (CNE-2 [20]): 41.12%
